Measured values: the RNAGym collection of RNA variant scans (doi:10.1038/nmeth.2970)

B1: NELF-E aptamer (parent)
chain: CCCAACGACUGCCGAGCGAGAUUACGCUUGAGCGCCCCACUGAGGAUGCCCACGGGCGAUUGGGGCACGG

Variants of: B1
Test: HiTS-RAP
Settings: with NELF-E (Drosophila)
Outline: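 Kd came from weighted Hill fits to the first binding curve, with intensities normalised to sequencing intensity and averaged per sequence, keeping only fits whose variance was below 1,000,000. That curve was imaged on an Illumina GAIIx flowcell, where sequenced aptamer DNA templates with a T7 promoter and ter site had been transcribed in situ by T7 RNA polymerase and halted by GST-Tus (30 minutes, 37°C). Before each image, clusters equilibrated for 30 minutes at room temperature with NELF-E-mOrange at 0.064 to 1000 nM in HEPES binding buffer.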

Row | Variant | Kd [nM]
1 | A5G U10G | 5.47
2 | A5G U10A | 4.67
3 | A4U C9G | 5.93
4 | A4U C9U | 5.8
5 | A4U C51U | 7.05
6 | A4U A52U | 20.1
7 | A4U A52G | 4.05
8 | A5G G56A | 11.2
9 | A5G G56U | 7.96
10 | C6G C17U | 6.03
11 | C6G C17G | 5.02
12 | A4U G11U | 6.41
13 | A4U G11A | 4.95
14 | A5C U41G | 7.61
15 | C6G A31U | 5.5
16 | C6G A31G | 6.87
17 | C6G C33U | 5.41
18 | C6G C33G | 5.77
19 | A5G G18U | 6.11
20 | A5G G18A | 5.15
21 | A5G A46G | 15.3
22 | A5G A46U | 90.8
23 | C6G C36U | 7.42
24 | A4U U29A | 4.29

Row | Variant | Kd [nM]
25 | A4U U29C | 5.56
26 | A4U U29G | 5.91
27 | A5C C9G | 7.82
28 | A5U C9U | 6.47
29 | A5U C9G | 6.45
30 | A4U U41C | 66
31 | A4U U41G | 6.46
32 | A4U U41A | 86.3
33 | A4U C57U | 5.44
34 | A5G A21U | 6.3
35 | A5G A21G | 5.66
36 | A5U A59G | 81.5
37 | A5G C40U | 60.2
38 | A5C U23G | 7.92
39 | A5G U23G | 6.21
40 | A5G U23C | 5.22
41 | A5G U23A | 5.47
42 | A5G G54A | 12.9
43 | A5G G20A | 6.58
44 | A5G G20U | 6.78
45 | A5U G65U | 8.58
46 | A5U G65A | 6.8
47 | C6A | 6.13
48 | C6G | 4.75

Row | Variant | Kd [nM]
49 | A4U C50U | 12.7
50 | A5G A67G | 6.71
51 | A5G A67U | 7.84
52 | A5G G7A | 6.52
53 | A5G G7U | 6.59
54 | A5U U28G | 7.17
55 | A5U U28C | 7.9
56 | A5G C36U | 6.13
57 | C6A A8U | 7.06
58 | A5G A59U | 113
59 | A5G A59G | 29.5
60 | C6G C37U | 23.4
61 | C6G C37A | 18.7
62 | A5G A15G | 6.77
63 | A5G A15U | 7.04
64 | C6G A46G | 40.5
65 | C6G A46U | 56.8
66 | A5U G56A | 7.71
67 | A5U G56U | 6.51
68 | A5U G11A | 7.76
69 | A5U G11U | 6.52
70 | A4U A67G | 5.89
71 | A5U G7U | 6.92
72 | A5U G7A | 6.51

Row | Variant | Kd [nM]
73 | A5U U29A | 5.62
74 | A5U U29C | 8.32
75 | A5U U29G | 5.91
76 | A5G G30A | 5.43
77 | C6G C13G | 5.09
78 | C6G C13U | 4.96
79 | A5U A15U | 6.62
80 | A5U A15G | 5.49
81 | A4U U61C | 74.2
82 | A4U U61A | 22.7
83 | A4U C25G | 5.99
84 | A4U C25U | 4.95
85 | A4U A39U | 31.1
86 | A4U A39G | 10.9
87 | C6G C40G | 8.23
88 | A5C U10G | 6.68
89 | A5C C13G | 6.73
90 | A5G A19U | 7.26
91 | A5G A19G | 5.88
92 | A5U | 5.66
93 | A5G | 5.54
94 | A5C | 6.55
95 | A5G U60C | 11.3
96 | A5G G16A | 6.56

Row | Variant | Kd [nM]
97 | A5G G16U | 7.42
98 | A5U G14U | 6.34
99 | A5U G14A | 6.18
100 | A5G G64A | 8.07
101 | C6G A39C | 24
102 | C6G A39G | 9.71
103 | C6G A39U | 28.8
104 | A5U A8C | 8.3
105 | A5U A8U | 6.78
106 | A5U A8G | 6.23
107 | A5U U23G | 6.01
108 | A5U U23A | 5.58
109 | A5U A43U | 99.1
110 | A5U A43G | 15.1
111 | A5G U61C | 64.6
112 | A5G U61A | 37.8
113 | A5U A31G | 7.03
114 | A4U G62A | 13.5
115 | C6G C9U | 5.58
116 | C6G C9G | 5.38
117 | A5G U28C | 10.2
118 | A5G U28G | 7.79
119 | A5C A8C | 8.75
120 | A5C A8U | 8.29

Row | Variant | Kd [nM]
121 | A5C A8G | 6.78
122 | A5G U47G | 7.6
123 | A5G G62A | 13.5
124 | A5G A43U | 33.6
125 | A5G A43G | 25.6
126 | A4U U22G | 5.86
127 | A4U U22C | 5.97
128 | A4U U28C | 7.47
129 | A4U U28A | 5.47
130 | A5U A21U | 6.61
131 | A5U A21G | 7.74
132 | A5U C37A | 14.8
133 | A5U G64A | 8.76
134 | C6A G7U | 6.56
135 | A5U C12G | 6.84
136 | A5U C12U | 6.37
137 | A5U C50U | 15
138 | A5U A46G | 34.6
139 | A5G C38U | 9.85
140 | C6G A59U | 25.7
141 | C6G A59G | 54.9
142 | A4U G63A | 13.6
143 | A4U G63U | 11.1
144 | A4U C53U | 3.61

Row | Variant | Kd [nM]
145 | A5C G7U | 7.5
146 | A5G A24G | 6.27
147 | C6G C35G | 7.18
148 | C6G C35U | 16.8
149 | A4U G14U | 6.79
150 | A4U G14A | 6
151 | A5G G48A | 12.6
152 | A5U C6A | 7.45
153 | A5U C6G | 5.7
154 | A5U C6U | 4.75
155 | C6A C9G | 7.55
156 | A5G C13G | 5.6
157 | A5G C13U | 5.63
158 | A5G C13A | 5.36
159 | A5U U22G | 6.13
160 | A5U U22C | 5.1
161 | C6G A19U | 5.95
162 | C6G A19G | 5.53
163 | C6A U10G | 5.78
164 | A5U G42A | 67.8
165 | A4U A24G | 6.45
166 | C6G C27U | 5.23
167 | A4U C38U | 6.95
